ChEMBL document CHEMBL3124765, “Glucal-conjugated sterols as novel vascular leakage blocker: structure-activity relationship focusing on the C17-side chain” (Eur J Med Chem, 2014)
The source made the active and inactive calls. The rule behind the calls is not given here.

How the values were obtained:
Homo sapiens [1] = species on record: Homo sapiens; test: Antiapoptotic activity against HREC at 10 ug/ml after 48 hrs by MTT assay; format: functional
Homo sapiens [2] = species on record: Homo sapiens; test: Antiapoptotic activity against HREC after 48 hrs by MTT assay; format: functional
Summary of the method: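 Serum-deprived human retinal endothelial cells (passages 2–7, grown on gelatin-coated dishes in EBM-2/EGM-2 with 20% FBS) exposed to analogs for 48 h; viability read by MTT colorimetric assay. Single-point screen at 10 mg/mL; dose-response over […]. Controls were medium alone (0 h) and DMSO vehicle.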

Homo sapiens [3] = species on record: Homo sapiens; test: Antiapoptotic activity against VEGF-treated HREC assessed as enhancement of occludin integrity at 10 ug/ml incubated for 60 mins prior to VEGF challenge measured after 60 mins by immunofluorescence microscopy; format: functional
Homo sapiens [4] = species on record: Homo sapiens; test: Antiapoptotic activity against HREC assessed as stabilization of cortical actin ring by measuring reduction of VEGF-induced actin stress fibre formation at 10 ug/ml incubated for 60 mins prior to VEGF challenge measured after 60 mins by immunofluorescence microscopy; format: functional
Homo sapiens [5] = species on record: Homo sapiens; test: Antiapoptotic activity against VEGF-treated HREC assessed as enhancement of occludin integrity at 1 to 10 ug/ml incubated for 60 mins prior to 20 ng/ml VEGF challenge measured after 60 mins by ZO-1 staining-based microscopy; format: functional
Homo sapiens [6] = species on record: Homo sapiens; test: Antiapoptotic activity against VEGF-treated HREC assessed as enhancement of occludin integrity at 10 ug/ml incubated for 60 mins prior to 50 ng/ml VEGF challenge measured after 60 mins by ZO-1 staining-based microscopy; format: functional
Mus musculus [7] = test: Inhibition of VEGF-induced retinal vascular leakage in C57BL/6 mouse diabetic retinopathy model at 10 ug/ml, […] after 24 hrs by FITC-dextran staining-based fluorescein angiography; format: functional, organism-based
Summary of the method: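 Eight-week-old C57BL/6 mice received an intravitreal injection of VEGF (50 ng) with or without analog ([…]) in one eye, and DMSO vehicle (same total volume, […]) in the contralateral eye. After 24 h, 40-kDa FITC-dextran (3 mg) was injected into the left ventricle and circulated 5 min. Eyes were fixed in 4% PFA and retinas flat-mounted for fluorescence microscopy.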

Mus musculus [8] = test: Inhibition of retinal vascular leakage in C57BL/6 mouse diabetic retinopathy model at 10 ug/ml, […] after 24 hrs by FITC-dextran staining-based fluorescein angiography; format: functional, organism-based
Summary of the method: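 Diabetes induced in C57BL/6 mice with streptozotocin 90 mg/kg i.p. in citrate buffer pH 4.5, daily for 4 days; mice with glucose >300 mg/dl 3 days later were used. Analog ([…]) given intravitreally to one eye, DMSO to the other; n=5/group. At 24 h, leakage assessed by FITC-dextran angiography and Evans blue extraction (620 nm) normalized to retinal weight, blood dye and circulation time.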

Mus musculus [9] = test: Inhibition of retinal vascular leakage in C57BL/6 mouse diabetic retinopathy model assessed as restoration of reduced occludin expression at 10 ug/ml, […] after 24 hrs by Western blotting analysis; format: functional, organism-based
Homo sapiens [10] = species on record: Homo sapiens; test: Antiapoptotic activity against HREC assessed as reduction in VEGF-induced actin stress fibre formation at 10 to 20 ug/ml incubated for 60 mins prior to VEGF challenge measured after 60 mins by immunofluorescence microscopy; format: functional

Row | Compound | Activity (Homo sapiens [1]) | further results
1 | CCCCO/N=C(\C)[C@H]1CC[C@H]2[C@@H]3CC=C4C[C@@H](OC5C=C[C@H](OC(C)=O)C(COC(C)=O)O5)CC[C@]4(C)[C@H]3CC[C@]12C (single isomer, unassigned) | Active | 
2 | CC(=O)OCC1OC(O[C@H]2CC[C@@]3(C)C(=CC[C@H]4[C@@H]5CC[C@H](/C(C)=N/OC6CCCCC6)[C@@]5(C)CC[C@@H]43)C2)C=C[C@@H]1OC(C)=O (single isomer, unassigned) | Active | 
3 | C#CCO/N=C(\C)[C@H]1CC[C@H]2[C@@H]3CC=C4C[C@@H](OC5C=C[C@H](OC(C)=O)[C@@H](COC(C)=O)O5)CC[C@]4(C)[C@H]3CC[C@]12C (stereo partly specified) | Active | 
4 | CC(=O)OC[C@H]1OC(O[C@H]2CC[C@@]3(C)C(=CC[C@H]4[C@@H]5CC[C@H](/C(C)=N/OCC=C(C)C)[C@@]5(C)CC[C@@H]43)C2)C=C[C@@H]1OC(C)=O (stereo partly specified) | Active | 
5 | CC(=O)OC[C@H]1OC(O[C@H]2CC[C@@]3(C)C(=CC[C@H]4[C@@H]5CC[C@H](/C(C)=N/OC6C=CCCC6)[C@@]5(C)CC[C@@H]43)C2)C=C[C@@H]1OC(C)=O (stereo partly specified) | Active | Activity (Homo sapiens [2]): Dose-dependent effect; Activity (Homo sapiens [3]): Active; Activity (Homo sapiens [4]): Active
6 | CC(C)=CCC[C@](C)(O)[C@H]1CC[C@]2(C)[C@@H]1[C@H](O)C[C@@H]1[C@@]3(C)CC[C@H](O[C@@H]4O[C@H](CO)[C@@H](O)[C@H](O)[C@H]4O[C@@H]4O[C@H](CO)[C@@H](O)[C@H](O)[C@H]4O)C(C)(C)[C@@H]3CC[C@]12C | Active | 
7 | CC(=O)OC[C@H]1OC(O[C@H]2CC[C@@]3(C)C(=CC[C@H]4[C@@H]5CC[C@H](/C(C)=N/OCc6cccnc6)[C@@]5(C)CC[C@@H]43)C2)C=C[C@@H]1OC(C)=O (stereo partly specified) | inactive | 
8 | CCO/N=C(\C)[C@H]1CC[C@H]2[C@@H]3CC=C4C[C@@H](OC5C=C[C@H](OC(C)=O)C(COC(C)=O)O5)CC[C@]4(C)[C@H]3CC[C@]12C (single isomer, unassigned) | Active | 
9 | CC(=O)OC[C@H]1OC(O[C@H]2CC[C@@]3(C)C(=CC[C@H]4[C@@H]5CC[C@H]([C@H](C)CCCC(C)C)[C@@]5(C)CC[C@@H]43)C2)C=C[C@@H]1OC(C)=O (stereo partly specified) | Active | Activity (Homo sapiens [3]): Active; Activity (Homo sapiens [5]): Active; Activity (Homo sapiens [6]): Active; Activity (Homo sapiens [4]): Active
10 | CC(=O)OC[C@H]1OC(O[C@H]2CC[C@@]3(C)C(=CC[C@H]4[C@@H]5CC[C@H](/C(C)=N/OCC(C)C)[C@@]5(C)CC[C@@H]43)C2)C=C[C@@H]1OC(C)=O (stereo partly specified) | Active | 
11 | CO/N=C(\C)[C@H]1CC[C@H]2[C@@H]3CC=C4C[C@@H](OC5C=C[C@H](OC(C)=O)C(COC(C)=O)O5)CC[C@]4(C)[C@H]3CC[C@]12C (single isomer, unassigned) | Active | 
12 | CC(=O)OC[C@H]1OC(O[C@H]2CC[C@@]3(C)C(=CC[C@H]4[C@@H]5CC[C@H](/C(C)=N/O)[C@@]5(C)CC[C@@H]43)C2)C=C[C@@H]1OC(C)=O (stereo partly specified) | Active | 
13 | CCCCCO/N=C(\C)[C@H]1CC[C@H]2[C@@H]3CC=C4C[C@@H](OC5C=C[C@H](OC(C)=O)C(COC(C)=O)O5)CC[C@]4(C)[C@H]3CC[C@]12C (single isomer, unassigned) | Active | 
14 | CC(=O)OC[C@H]1OC(O[C@H]2CC[C@@]3(C)C(=CC[C@H]4[C@@H]5CC[C@H](/C(C)=N/OCc6ccccc6)[C@@]5(C)CC[C@@H]43)C2)C=C[C@@H]1OC(C)=O (stereo partly specified) | Active | Activity (Homo sapiens [2]): Dose-dependent effect; Activity (Homo sapiens [3]): Active; Activity (Homo sapiens [4]): Active
15 | C=C(CCC=C(C)C)[C@H]1CC[C@]2(C)[C@@H]1[C@H](O)C[C@@H]1[C@@]3(C)CC[C@H](O[C@@H]4O[C@H](CO)[C@@H](O)[C@H](O)[C@H]4O[C@@H]4O[C@H](CO)[C@@H](O)[C@H](O)[C@H]4O)C(C)(C)[C@@H]3CC[C@]12C | Active | 
16 | CC(=O)OC[C@H]1OC(O[C@H]2CC[C@@]3(C)C(=CC[C@H]4[C@@H]5CC[C@H](/C(C)=N/OCCC(C)C)[C@@]5(C)CC[C@@H]43)C2)C=C[C@@H]1OC(C)=O (stereo partly specified) | Active | 
17 | CC(=O)OCC1OC(O[C@H]2CC[C@@]3(C)C(=CC[C@H]4[C@@H]5CC[C@H](/C(C)=N/OC(C)C)[C@@]5(C)CC[C@@H]43)C2)C=C[C@@H]1OC(C)=O (single isomer, unassigned) | Active | 
18 | CC(=O)OC[C@H]1OC(O[C@H]2CC[C@@]3(C)C(=CC[C@H]4[C@@H]5CC[C@H](/C(C)=N/OC6CCCC6)[C@@]5(C)CC[C@@H]43)C2)C=C[C@@H]1OC(C)=O (stereo partly specified) | Active | Activity (Homo sapiens [2]): Dose-dependent effect; Activity (Homo sapiens [3]): Active; inhibition (Mus musculus [7]): Active; Activity (Homo sapiens [5]): Active; inhibition (Mus musculus [8]): Active; Activity (Homo sapiens [6]): Active; Activity (Homo sapiens [4]): Active; inhibition (Mus musculus [9]): Active
19 | C/C(=C\CCC(C)C)[C@H]1CC[C@H]2[C@@H]3CC=C4C[C@@H](OC5CCCCO5)CC[C@]4(C)[C@H]3CC[C@]12C (stereo partly specified) | Active | 
20 | CC(=O)OC[C@H]1OC(O[C@H]2CC[C@@]3(C)C(=CC[C@H]4[C@@H]5CC[C@H](/C(C)=C/CCC(C)C)[C@@]5(C)CC[C@@H]43)C2)C=C[C@@H]1OC(C)=O (stereo partly specified) | Active | Activity (Homo sapiens [10]): Active
21 | CC(=O)OC[C@H]1OC(O[C@H]2CC[C@@]3(C)C(=CC[C@H]4[C@@H]5CC[C@H]([C@@](C)(O)CCCC(C)C)[C@@]5(C)CC[C@@H]43)C2)C=C[C@@H]1OC(C)=O (stereo partly specified) |  | Activity (Homo sapiens [10]): Active
22 | C=CCO/N=C(\C)[C@H]1CC[C@H]2[C@@H]3CC=C4C[C@@H](OC5C=C[C@H](OC(C)=O)C(COC(C)=O)O5)CC[C@]4(C)[C@H]3CC[C@]12C (single isomer, unassigned) | Active | 
